According to ChEMBL document CHEMBL1124464, “Peripherally acting enkephalin analogues. 2. Polar tri- and tetrapeptides” (1989):

Legend:
Format in all cases: functional
[1] = organism: Cavia porcellus; assay: Inhibition of electrically induced contractions on the guinea pig ileum; details: read-out: ED50 (the source's name)
In short: (§1)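 Guinea pig ileum contractions evoked by coaxial stimulation at 0.1 Hz, 0.5-ms pulses, supramaximal voltage, recorded isometrically; dose-response curves built with 15-min washout between doses.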

[2] = test system: Mus musculus; assay: Antinociceptive activity of subcutaneously administered compound in acetic acid (AA) induced writhing mice; details: sc
In short: (§2)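 Male TFW mice, groups of five to six, given drug subcutaneously (10 mL kg-1), then ip acetic acid 0.6% at 25 mL kg-1. Writhes counted for 5 min beginning 15 min after acetic acid. ED50 = dose reducing writhes 50% versus vehicle, by linear regression.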

[3] = test system: Mus musculus; assay: Antinociceptive activity of subcutaneously administered compound in phenyl-p-benzoquinone induced writhing mice; details: Mus musculus, sc; read-out: ED50
In short: (§3)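 Groups of five to six female CD1 mice given drug subcutaneously (10 mL kg-1) 30 min before ip phenyl-p-benzoquinone 2.5 mg kg-1. Writhes (abdominal constrictions/hind-limb extensions) counted over 2.5 min from 10 min post-PBQ. ED50, the dose giving 50% fewer writhes than vehicle, from linear regression.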

[4] = test system: Mus musculus; assay: Antinociceptive activity of perorally administered compound (50 mg) in phenyl-p-benzoquinone induced writhing mice
In short: (§4)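 Female CD1 mice, groups of five to six, dosed orally by blunt intragastric needle (10 mL kg-1) 30 min before ip phenyl-p-benzoquinone 2.5 mg kg-1. Abdominal constrictions/hind-limb extensions counted over 2.5 min starting 10 min after PBQ. ED50 = dose halving writhes versus vehicle, by linear regression.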

[5] = test system: Rodentia sp.; assay: Antinociceptive activity in the hot plate test (central activity) in rodents, when compound administered subcutaneously at 20 mg
In short: (§5)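 Male CFLP mice, groups of five to six, placed on a copper surface held at 55 °C; latency to paw licking/shaking or jumping recorded, 30-s cut-off. Drug given subcutaneously at 10 mL kg-1. ED50 = dose doubling response latency versus vehicle, by parallel-line probit analysis.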

[6] = organism: Mus musculus; assay: Dose ratio in the presence and absence of the peripheral opioid antagonist in N-methyl-nalorphine in AA writhing mice
In short: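 Acetic acid (0.6%, ip) writhing in male TFW mice; N-methylnalorphine 11.5 mg kg-1 ip 20 min before subcutaneous agonist. Writhes counted 5 min from 15 min post-irritant. Dose ratio taken as the shift between parallel regression lines with and without antagonist.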

[7] = test system: Rodentia sp.; assay: (§6) Antinociceptive activity in the hot plate test (central activity) in rodents, when compound administered subcutaneously at 50 mg; in short: as §5
[8] = test system: Mus musculus; assay: Antinociceptive activity of perorally administered compound (20 mg) in phenyl-p-benzoquinone induced writhing mice
In short: as §4, with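 “mice (Charles River),” for “mice,”, “PBQ at” for “phenyl-p-benzoquinone”, “extensions were” for “extensions”, “is the” for “=”, “vehicle, estimated” for “vehicle,”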

[9] = test system: Mus musculus; assay: (§7) Antinociceptive activity of subcutaneously administered compound (1 mg) in phenyl-p-benzoquinone induced writhing mice
In short: (§8)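 Female CD1 mice (Charles River), groups of five to six, given vehicle or drug sc (10 mL kg-1) 30 min before ip phenyl-p-benzoquinone at 2.5 mg kg-1 (10 mL kg-1). Writhes were counted for 2.5 min from 10 min post-irritant. ED50, the dose giving a 50% reduction in writhes relative to vehicle, was obtained by linear regression.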

[10] = test system: Mus musculus; assay: Antinociceptive activity of subcutaneously administered compound (20 mg) in acetic acid (AA) induced writhing mice; in short: as §2
[11] = test system: Rodentia sp.; assay: Antinociceptive activity in the hot plate test (central activity) in rodents, when compound administered subcutaneously at 100 mg; in short: as §5
[12] = test system: Mus musculus; assay: as §7; in short: as §3; remark: listed apart in the source
[13] = test system: Mus musculus; assay: (§9) Antinociceptive activity of subcutaneously administered compound (10 mg) in phenyl-p-benzoquinone induced writhing mice; in short: as §3
[14] = test system: Mus musculus; assay: as §6
In short: (§10)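 Male CFLP mice (Hacking and Churchill), groups of five to six, dosed sc at 10 mL kg-1 and placed on a copper surface held at 55 °C. Signs of discomfort (paw licking/shaking, jumping) were scored, with a 30-s cut-off. ED50 is the dose doubling response latency versus vehicle, estimated by parallel-line probit analysis.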

[15] = test system: Rodentia sp.; assay: Antinociceptive activity in the hot plate test (central activity) in rodents, when compound administered subcutaneously at 10 mg; in short: as §5
[16] = test system: Mus musculus; assay: Antinociceptive activity of subcutaneously administered compound (30 mg) in acetic acid (AA) induced writhing mice; in short: as §2
[17] = test system: Cavia porcellus; assay: Inhibition of electrically induced contractions on the guinea pig ileum at […] after dosing.; in short: as §1
[18] = test system: Mus musculus; assay: Antinociceptive activity of perorally administered compound in phenyl-p-benzoquinone induced writhing mice; details: po; in short: as §4
[19] = test system: Mus musculus; assay: Antinociceptive activity of subcutaneously administered compound (3 mg) in acetic acid (AA) induced writhing mice; in short: as §2
[20] = test system: Mus musculus; assay: as §9; in short: as §8; remark: listed apart in the source
[21] = test system: Rodentia sp.; assay: Antinociceptive activity in the hot plate test (central activity) in rodents, when compound administered subcutaneously at; details: sc; in short: as §10
[22] = test system: Mus musculus; assay: Antinociceptive activity of subcutaneously administered compound (100 mg) in acetic acid (AA) induced writhing mice; in short: as §2
[23] = test system: Mus musculus; assay: Antinociceptive activity of subcutaneously administered compound (10) in phenyl-p-benzoquinone induced writhing mice; in short: as §3

Structure (SMILES)	EC50 [1]	ED50 [2]	ED50 [3]	Ratio [6]	Inhibition [8]	other results
CC(=O)O.CCN(CCc1ccccc1[N+](=O)[O-])C(=O)CNC(=O)[C@@H](CCCN=C(N)N)NC(=O)[C@@H](N)Cc1ccc(O)cc1	0.118 µM	2.7 mg/kg	31 mg/kg	6.4	–	Inhibition [4]: 0%; Inhibition [5]: 0%
CC(=O)O.CCN(Cc1ccccc1[N+](=O)[O-])C(=O)CNC(=O)[C@@H](CCCN=C(N)N)NC(=O)[C@@H](N)Cc1ccc(O)cc1	0.522 µM	6.1 mg/kg	60.3 mg/kg	2.8	–	Inhibition [7]: 0%
CC(=O)O.CCN(CCc1ccc2ccccc2c1)C(=O)CNC(=O)[C@@H](CCCN=C(N)N)NC(=O)[C@H](Cc1ccc(O)cc1)N=C(N)N	–	–	–	–	0%	Inhibition [9]: 11%
CC(=O)O.CCN(CCc1ccc(Cl)c(Cl)c1)C(=O)CNC(=O)[C@@H](CCCN=C(N)N)NC(=O)[C@@H](N)Cc1ccc(O)cc1	0.0125 µM	–	4.7 mg/kg	0.5	0%	Inhibition [10]: 0%; Inhibition [11]: ~100%
CC(=O)O.CCN(CCc1ccc([N+](=O)[O-])o1)C(=O)CNC(=O)[C@@H](CCCN=C(N)N)NC(=O)[C@H](Cc1ccc(O)cc1)N=C(N)N	–	–	–	–	15%	Inhibition [12]: 17%
CC(=O)O.CCN(CCc1ccc2ccccc2c1)C(=O)CNC(=O)[C@@H](CCCN=C(N)N)NC(=O)[C@@H](N)Cc1ccc(O)cc1	–	–	–	–	0%	Inhibition [12]: 27%
CC(=O)O.CCN(Cc1ccc([N+](=O)[O-])cc1)C(=O)CNC(=O)[C@@H](CCCN=C(N)N)NC(=O)[C@@H](N)Cc1ccc(O)cc1	0.0097 µM	0.02 mg/kg	–	2.8	–	Inhibition [13]: 0%; Inhibition [4]: 0%; Inhibition [14]: 0%
CC(=O)O.CCN(CCc1ccccc1F)C(=O)CNC(=O)[C@@H](CCCN=C(N)N)NC(=O)[C@@H](N)Cc1ccc(O)cc1	0.022 µM	0.3 mg/kg	13.7 mg/kg	13.3	–	Inhibition [4]: 0%; Inhibition [15]: 0%
CC(=O)O.CCN(CCc1ccco1)C(=O)CNC(=O)[C@@H](CCCN=C(N)N)NC(=O)[C@@H](N)Cc1ccc(O)cc1	–	–	–	–	0%	Inhibition [12]: 0%
CC(=O)O.CCN(CCc1ccc(S(N)(=O)=O)cc1)C(=O)CNC(=O)[C@@H](CCCN=C(N)N)NC(=O)[C@H](Cc1ccc(O)cc1)N=C(N)N	4.9 µM	–	–	–	–	Inhibition [16]: 0%
CC(=O)O.CCN(CCc1ccc([N+](=O)[O-])o1)C(=O)CNC(=O)[C@@H](CCCN=C(N)N)NC(=O)[C@@H](N)Cc1ccc(O)cc1	–	–	–	–	0%	Inhibition [12]: 0%
CC(=O)O.CCN(CCNC(=O)[C@@H](CCCN=C(N)N)NC(=O)[C@@H](N)Cc1ccc(O)cc1)CCc1ccc([N+](=O)[O-])cc1	–	–	–	–	–	Inhibition [17]: 25%
CC(=O)O.CCN(CCc1ccc([N+](=O)[O-])cc1)C(=O)CNC(=O)[C@@H](CCCN=C(N)N)NC(=O)[C@@H](N)Cc1ccc(O)cc1	0.0486 µM	3.1 mg/kg	17.5 mg/kg	4.5	–	ED50 [18]: 43.5 mg/kg; Inhibition [11]: 0%
CC(=O)O.CCN(CCc1ccncc1)C(=O)CNC(=O)[C@@H](CCCN=C(N)N)NC(=O)[C@@H](N)Cc1ccc(O)cc1	0.569 µM	–	–	–	–	Inhibition [19]: 0%
CC(=O)O.CCN(CCc1cccs1)C(=O)CNC(=O)[C@@H](CCCN=C(N)N)NC(=O)[C@@H](N)Cc1ccc(O)cc1	–	–	–	–	21%	Inhibition [12]: 0%
CC(=O)O.CCN(CCc1ccccc1C(F)(F)F)C(=O)CNC(=O)[C@@H](CCCN=C(N)N)NC(=O)[C@H](Cc1ccc(O)cc1)N=C(N)N	0.0284 µM	–	–	–	0%	Inhibition [20]: 40%
CC(=O)O.CCN(CCc1ccccc1F)C(=O)CNC(=O)[C@@H](CCCN=C(N)N)NC(=O)[C@H](Cc1ccc(O)cc1)N=C(N)N	0.0246 µM	0.17 mg/kg	0.9 mg/kg	9.8	–	ED50 [18]: ~50 mg/kg; ED50 [21]: 22.2 mg/kg
CC(=O)O.CCN(CCc1ccc(S(N)(=O)=O)cc1)C(=O)CNC(=O)[C@@H](CCCN=C(N)N)NC(=O)[C@@H](N)Cc1ccc(O)cc1	11 µM	–	–	–	–	Inhibition [22]: 0%
CC(=O)O.CCN(Cc1ccccc1[N+](=O)[O-])C(=O)CNC(=O)[C@@H](CCCN=C(N)N)NC(=O)[C@H](Cc1ccc(O)cc1)N=C(N)N	0.244 µM	1.1 mg/kg	4 mg/kg	11	14%	Inhibition [14]: 0%
CC(=O)O.CCN(CCc1ccc(Br)cc1)C(=O)CNC(=O)[C@@H](CCCN=C(N)N)NC(=O)[C@@H](N)Cc1ccc(O)cc1	< 0.1 µM	–	–	–	0%	Inhibition [22]: 0%; Inhibition [11]: 0%; Inhibition [12]: 10%
CC(=O)O.CCN(CCCc1ccc([N+](=O)[O-])cc1)C(=O)CNC(=O)[C@@H](CCCN=C(N)N)NC(=O)[C@@H](N)Cc1ccc(O)cc1	1.8 µM	–	–	–	–	Inhibition [16]: 0%
CC(=O)O.CCN(CCc1ccc(Br)cc1)C(=O)CNC(=O)[C@@H](CCCN=C(N)N)NC(=O)[C@H](Cc1ccc(O)cc1)N=C(N)N	0.216 µM	0.35 mg/kg	3.4 mg/kg	1.5	15%	Inhibition [15]: 0%
CC(=O)O.CCN(CCc1ccccc1C(F)(F)F)C(=O)CNC(=O)[C@@H](CCCN=C(N)N)NC(=O)[C@@H](N)Cc1ccc(O)cc1	0.0721 µM	–	–	–	0%	Inhibition [23]: 33%
CC(=O)O.CCN(Cc1ccc(F)cc1)C(=O)CNC(=O)[C@@H](CCCN=C(N)N)NC(=O)[C@@H](N)Cc1ccc(O)cc1	0.0638 µM	0.09 mg/kg	10.4 mg/kg	3.9	–	Inhibition [5]: 0%
CC(=O)O.CCN(Cc1ccc(-c2ccccc2)cc1)C(=O)CNC(=O)[C@@H](CCCN=C(N)N)NC(=O)[C@@H](N)Cc1ccc(O)cc1	–	–	–	–	0%	Inhibition [12]: 13%
